Experimental data reported in ChEMBL document CHEMBL1123428, “In vitro labeling of serotonin-S2 receptors: synthesis and binding characteristics of [3H]-7-aminoketanserin” (J Med Chem, 1986).

Experiments:
Rattus norvegicus [1] = organism: Rattus norvegicus; experiment: Compound was evaluated for its activity at membrane-bound receptor (M+L+P fraction) from rat frontal cortex; type: functional, organism-based; conditions: for IC50: Rattus norvegicus, Frontal cortex
Rattus norvegicus [2] = organism: Rattus norvegicus; experiment: Compound was evaluated for its activity at solubilized receptor (CHAPS/salt-solubilized preparation) from rat frontal cortex; type: functional, organism-based; conditions: for IC50: Rattus norvegicus, Frontal cortex
[3] = target: T1, Serotonin 1 (5-HT1) receptor (Rattus norvegicus, UniProt P28564+P30940+P19327+P28565); experiment: Compound was evaluated for binding activity against [3H]-5-HT as radioligand for serotonin S1 receptor; type: protein assay
Method in brief: (§1)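 Filtration binding technique applied to rat or guinea pig brain tissue. Tissues, buffers, radioligands and incubation conditions per earlier methods. Ki computed using radioligand KD values from the literature.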

D(2) dopamine receptor = D(2) dopamine receptor (Rattus norvegicus, UniProt P61169); experiment: Compound was evaluated for binding activity against [3H]haloperidol as radioligand for Dopamine receptor D2; method in brief: as §1
[4] = Binding affinity for detergent solubilized 5-HT-S2 receptor; design: species or system Rattus norvegicus
Method in brief: (§2)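 Rat frontal cortex microsomal fraction solubilized for 12 min at 4 °C in CHAPS/NaCl medium (13.6 mM CHAPS, 2.8 M NaCl, pH 7.2), centrifuged at 180000 g, and supernatant diluted to 1:16 w/v. Incubated 15 min at 30 °C with 2 nM [3H]-7-aminoketanserin (final) and drug. Free ligand removed by charcoal/BSA, supernatant counted. IC50 from two triplicate experiments; Ki by Cheng-Prusoff.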

[5] = Half life time was determined; type: ADME
Method in brief: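 Kinetics of [3H]-7-aminoketanserin at rat frontal cortex receptors, membrane-bound (M+L+P) or CHAPS/salt-solubilized. Association ran for 20 min. Dissociation was started by adding a 1000-fold excess of pipamperone and treated as first-order. Means ± SD of independent triplicate experiments.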

[6] = Compound was evaluated at membrane-bound receptor (M+L+P fraction) from rat frontal cortex; type: tissue-based
Method in brief: (§3)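 Rat frontal cortex (M+L+P) fraction, diluted 1:100 w/v, in 50 mM Tris-HCl pH 7.7. Incubated 15 min at 37 °C with 1 nM [3H]-7-aminoketanserin (final) and unlabeled drug. Stopped by rapid GF/B filtration with two ice-cold buffer rinses, then scintillation counting. IC50 from two experiments in triplicate; Ki by Cheng-Prusoff.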

[7] = target: Serotonin 2 (5-HT2) receptor (Rattus norvegicus, UniProt P30994+P08909+P14842); experiment: Evaluated for binding activity against [3H]ketanserin as radioligand for 5-hydroxytryptamine 2 receptor; type: protein assay; method in brief: as §1
Rattus norvegicus [8] = organism: Rattus norvegicus; experiment: (§4) Number of binding sites of the receptor was determined
Method in brief: (§5)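 Saturation binding of [3H]-7-aminoketanserin to rat frontal cortex (M+L+P) fraction (three experiments) or solubilized preparation (two experiments), each in triplicate. Specific binding is total minus binding with a 1000-fold methysergide excess. Bmax and KD taken from computer-fitted Scatchard plots.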

[9] = target: T1, Serotonin 1 (5-HT1) receptor; experiment: Compound was evaluated for binding activity against [3H]5-HT as radioligand for serotonin S1 receptor; type: protein assay; method in brief: as §1
Histamine H1 receptor = Histamine H1 receptor (Rattus norvegicus, UniProt P31390); experiment: Compound was evaluated for binding activity against [3H]pyrilamine as radioligand for Histamine H1 receptor; method in brief: as §1
Rattus norvegicus [10] = organism: Rattus norvegicus; experiment: as §4; method in brief: as §5; remark: listed apart in the source
[11] = Compound was evaluated at solubilized receptor (CHAPS/salt-solubilized preparation) from rat frontal cortex; type: tissue-based; method in brief: as §2
[12] = target: Muscarinic acetylcholine receptor; experiment: Compound was evaluated for binding activity against [3H]dexetimide as radioligand for muscarinic-acetylcholine receptor; type: protein assay; method in brief: as §1
[13] = Binding affinity for membrane-bound 5-HT-S2 receptor; design: species or system Rattus norvegicus; method in brief: as §3
[14] = target: T2, Adrenergic receptor alpha-2 (Rattus norvegicus, UniProt P22086+P19328+P22909); experiment: Compound was evaluated for binding activity against [3H]clonidine as radioligand for alpha-2 adrenergic receptor; type: protein assay; method in brief: as §1
T2 sequence (P22086 whole entry): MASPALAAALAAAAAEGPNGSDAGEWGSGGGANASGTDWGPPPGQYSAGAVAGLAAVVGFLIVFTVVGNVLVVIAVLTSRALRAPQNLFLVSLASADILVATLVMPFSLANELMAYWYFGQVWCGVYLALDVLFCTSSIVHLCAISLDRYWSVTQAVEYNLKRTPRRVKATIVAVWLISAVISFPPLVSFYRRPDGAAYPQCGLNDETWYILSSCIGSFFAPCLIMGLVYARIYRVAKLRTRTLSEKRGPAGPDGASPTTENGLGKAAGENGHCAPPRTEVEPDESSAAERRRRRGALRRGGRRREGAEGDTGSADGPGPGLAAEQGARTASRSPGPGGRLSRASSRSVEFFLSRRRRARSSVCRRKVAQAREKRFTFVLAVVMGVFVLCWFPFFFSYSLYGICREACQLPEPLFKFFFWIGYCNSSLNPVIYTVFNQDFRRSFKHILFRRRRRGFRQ
T2 sequence (P19328 whole entry): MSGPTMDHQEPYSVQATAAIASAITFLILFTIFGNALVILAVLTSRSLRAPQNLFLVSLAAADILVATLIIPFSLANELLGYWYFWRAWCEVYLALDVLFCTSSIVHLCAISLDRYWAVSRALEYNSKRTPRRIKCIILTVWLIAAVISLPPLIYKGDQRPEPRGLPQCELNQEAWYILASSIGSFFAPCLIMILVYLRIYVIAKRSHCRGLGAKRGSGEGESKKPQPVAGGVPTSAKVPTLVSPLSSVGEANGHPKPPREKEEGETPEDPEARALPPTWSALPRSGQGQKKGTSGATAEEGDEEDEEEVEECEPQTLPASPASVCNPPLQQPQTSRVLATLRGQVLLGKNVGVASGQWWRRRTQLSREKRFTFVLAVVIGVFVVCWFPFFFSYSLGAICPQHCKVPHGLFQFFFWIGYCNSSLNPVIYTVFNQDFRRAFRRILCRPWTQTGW
T2 sequence (P22909 whole entry): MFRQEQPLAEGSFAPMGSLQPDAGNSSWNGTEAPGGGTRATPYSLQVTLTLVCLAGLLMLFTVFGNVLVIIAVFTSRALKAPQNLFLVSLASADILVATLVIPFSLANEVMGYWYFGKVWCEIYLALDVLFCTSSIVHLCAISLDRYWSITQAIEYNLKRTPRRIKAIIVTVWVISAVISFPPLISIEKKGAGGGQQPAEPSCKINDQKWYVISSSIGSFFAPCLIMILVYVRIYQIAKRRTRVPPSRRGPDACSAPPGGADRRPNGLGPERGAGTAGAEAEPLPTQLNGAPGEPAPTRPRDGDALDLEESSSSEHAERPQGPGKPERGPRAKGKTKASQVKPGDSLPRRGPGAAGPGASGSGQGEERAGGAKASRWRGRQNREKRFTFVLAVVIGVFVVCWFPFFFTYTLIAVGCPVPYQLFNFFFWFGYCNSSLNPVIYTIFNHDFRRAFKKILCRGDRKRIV

[15] = target: T3, Adrenergic receptor alpha-1 (Rattus norvegicus, UniProt P15823+P23944+P43140); experiment: Compound was evaluated for binding activity against [3H]-WB- 4101 as radioligand for alpha-1 adrenergic receptor; type: protein assay; method in brief: as §1
T3 sequence (P15823 whole entry): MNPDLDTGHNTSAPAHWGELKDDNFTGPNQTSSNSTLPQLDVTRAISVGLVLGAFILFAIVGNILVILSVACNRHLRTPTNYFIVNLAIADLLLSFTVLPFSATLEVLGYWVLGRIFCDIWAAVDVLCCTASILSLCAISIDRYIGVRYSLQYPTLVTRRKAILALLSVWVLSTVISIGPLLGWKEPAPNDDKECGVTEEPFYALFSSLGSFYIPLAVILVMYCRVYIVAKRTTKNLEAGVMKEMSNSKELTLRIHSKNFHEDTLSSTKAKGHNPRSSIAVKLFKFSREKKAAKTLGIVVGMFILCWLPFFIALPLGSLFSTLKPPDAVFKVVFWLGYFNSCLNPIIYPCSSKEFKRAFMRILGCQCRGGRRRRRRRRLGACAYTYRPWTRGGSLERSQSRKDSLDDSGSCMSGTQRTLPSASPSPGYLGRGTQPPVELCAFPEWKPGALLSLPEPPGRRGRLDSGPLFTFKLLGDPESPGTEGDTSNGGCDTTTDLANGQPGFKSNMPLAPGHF
T3 sequence (P23944 whole entry): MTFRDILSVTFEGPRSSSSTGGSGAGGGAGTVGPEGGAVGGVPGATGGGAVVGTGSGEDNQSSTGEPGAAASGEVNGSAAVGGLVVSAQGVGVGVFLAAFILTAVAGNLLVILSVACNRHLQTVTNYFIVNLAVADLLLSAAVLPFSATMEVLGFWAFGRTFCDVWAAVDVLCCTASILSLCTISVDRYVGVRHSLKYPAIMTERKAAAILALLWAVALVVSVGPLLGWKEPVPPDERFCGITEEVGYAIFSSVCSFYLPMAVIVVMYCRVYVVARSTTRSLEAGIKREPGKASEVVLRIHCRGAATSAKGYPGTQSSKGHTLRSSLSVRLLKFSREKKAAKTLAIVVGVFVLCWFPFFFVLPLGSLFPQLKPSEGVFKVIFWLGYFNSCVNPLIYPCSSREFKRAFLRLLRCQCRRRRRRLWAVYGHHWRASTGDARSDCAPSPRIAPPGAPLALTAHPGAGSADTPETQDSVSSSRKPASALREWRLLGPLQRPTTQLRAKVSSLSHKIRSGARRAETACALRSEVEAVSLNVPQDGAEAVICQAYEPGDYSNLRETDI
T3 sequence (P43140 whole entry): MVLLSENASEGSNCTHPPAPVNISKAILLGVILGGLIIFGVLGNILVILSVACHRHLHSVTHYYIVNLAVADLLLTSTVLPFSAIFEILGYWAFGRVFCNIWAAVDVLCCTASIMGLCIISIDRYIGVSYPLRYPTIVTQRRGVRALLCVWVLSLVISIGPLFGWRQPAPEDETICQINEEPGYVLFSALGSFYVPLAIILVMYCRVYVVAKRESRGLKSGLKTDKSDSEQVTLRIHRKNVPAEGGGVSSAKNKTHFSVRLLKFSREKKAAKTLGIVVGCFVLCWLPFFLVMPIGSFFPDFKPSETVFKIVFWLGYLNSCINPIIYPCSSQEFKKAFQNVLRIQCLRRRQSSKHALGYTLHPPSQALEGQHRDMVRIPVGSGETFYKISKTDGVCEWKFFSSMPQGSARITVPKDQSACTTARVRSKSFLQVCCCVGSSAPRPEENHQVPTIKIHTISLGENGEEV

Adrenergic receptor beta = Adrenergic receptor beta (Rattus norvegicus, UniProt P18090+P10608+P26255); experiment: Compound was evaluated for binding activity against [3H]dihydroalprenolol as radioligand for beta adrenergic receptor; type: protein assay; method in brief: as §1

Histamine H1 receptor, sequence (P31390 whole entry): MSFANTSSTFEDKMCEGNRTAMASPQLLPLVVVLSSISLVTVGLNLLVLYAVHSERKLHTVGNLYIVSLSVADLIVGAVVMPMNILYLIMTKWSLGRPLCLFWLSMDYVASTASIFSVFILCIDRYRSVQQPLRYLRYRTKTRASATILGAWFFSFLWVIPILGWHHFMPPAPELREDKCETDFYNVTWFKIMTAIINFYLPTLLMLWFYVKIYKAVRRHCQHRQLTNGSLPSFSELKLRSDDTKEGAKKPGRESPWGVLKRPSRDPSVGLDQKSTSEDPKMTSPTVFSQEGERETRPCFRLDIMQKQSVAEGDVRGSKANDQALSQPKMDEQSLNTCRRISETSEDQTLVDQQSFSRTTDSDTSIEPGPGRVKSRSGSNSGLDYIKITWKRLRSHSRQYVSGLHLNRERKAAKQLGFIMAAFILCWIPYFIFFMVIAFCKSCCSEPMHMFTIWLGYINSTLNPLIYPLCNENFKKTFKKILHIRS
D(2) dopamine receptor, sequence (P61169 whole entry): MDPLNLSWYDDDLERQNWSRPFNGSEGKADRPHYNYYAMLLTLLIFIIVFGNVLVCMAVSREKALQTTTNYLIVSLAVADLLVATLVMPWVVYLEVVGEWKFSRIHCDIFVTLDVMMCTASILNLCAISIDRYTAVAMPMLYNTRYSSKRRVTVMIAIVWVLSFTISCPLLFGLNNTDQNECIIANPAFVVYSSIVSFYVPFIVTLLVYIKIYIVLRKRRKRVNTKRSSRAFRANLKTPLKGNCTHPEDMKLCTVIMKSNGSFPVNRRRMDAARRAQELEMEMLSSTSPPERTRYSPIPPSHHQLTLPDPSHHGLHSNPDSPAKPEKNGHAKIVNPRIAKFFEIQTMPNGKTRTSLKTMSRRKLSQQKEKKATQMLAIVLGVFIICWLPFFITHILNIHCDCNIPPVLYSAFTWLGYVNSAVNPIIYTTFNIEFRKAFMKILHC

Cc1nc2sccn2c(=O)c1CCN1CCC(=C(c2ccc(F)cc2)c2ccc(F)cc2)CC1 [RITANSERIN]
Ki (Rattus norvegicus [1]): 0.9 nM | IC50 (Rattus norvegicus [1]): 3.47 nM | Ki (Rattus norvegicus [2]): 7.06 nM | IC50 (Rattus norvegicus [2]): 14.1 nM

COc1cc2nc(N3CCN(C(=O)c4ccco4)CC3)nc(N)c2cc1OC [PRAZOSIN]
Ki (Rattus norvegicus [1]): 11600 nM | IC50 (Rattus norvegicus [1]): 44700 nM | Ki (Rattus norvegicus [2]): 19900 nM | IC50 (Rattus norvegicus [2]): 39800 nM

CN(C)CCc1c[nH]c2ccc(O)cc12 [BUFOTENINE]
Ki (Rattus norvegicus [1]): 341 nM | IC50 (Rattus norvegicus [1]): 1320 nM | Ki (Rattus norvegicus [2]): 6300 nM | IC50 (Rattus norvegicus [2]): 12600 nM

Cc1nc2ccccn2c(=O)c1CCN1CCC(C(=O)c2ccc(F)cc2)CC1 [PIRENPERONE]
Ki (Rattus norvegicus [1]): 0.47 nM | IC50 (Rattus norvegicus [1]): 1.82 nM | Ki (Rattus norvegicus [2]): 3.54 nM | IC50 (Rattus norvegicus [2]): 7.08 nM

NCCc1c[nH]c2ccc(O)cc12 [SEROTONIN]
Ki (Rattus norvegicus [1]): 919 nM | IC50 (Rattus norvegicus [1]): 3550 nM | Ki (Rattus norvegicus [2]): 14100 nM | IC50 (Rattus norvegicus [2]): 28200 nM

Nc1ccc2c(=O)n(CCN3CCC(C(=O)c4ccc(F)cc4)CC3)c(=O)[nH]c2c1
-Log IC50 [3]: 5.25 | IC50 (D(2) dopamine receptor): 417 nM | Ki (D(2) dopamine receptor): 164 nM | Kd [4]: 2.03 nM | T1/2 [5]: 12.4 min | half-life [5]: 7.8 min | -Log IC50 [6]: 8.86 | Ki [6]: 0.36 nM | -Log IC50 [7]: 9.25 | Ki [7]: 0.17 nM | Bmax (Rattus norvegicus [8]): 37 fmol/mg | Ki [9]: 4416 nM | IC50 (Histamine H1 receptor): 2.24 nM | Ki (Histamine H1 receptor): 1.22 nM | Bmax (Rattus norvegicus [10]): 4.18 fmol/mg | -Log IC50 [11]: 8.35 | Ki [11]: 2.23 nM | -Log IC50 [12]: < 6 | Kd [13]: 0.35 nM | -Log IC50 [14]: < 6 | -Log IC50 [15]: 7.82 | Ki [15]: 5.49 nM | -Log IC50 (Adrenergic receptor beta): < 6

CN1CCN2c3ccccc3Cc3ccccc3C2C1 (configuration not stated) [MIANSERIN]
Ki (Rattus norvegicus [1]): 3.04 nM | IC50 (Rattus norvegicus [1]): 11.7 nM | Ki (Rattus norvegicus [2]): 13.5 nM | IC50 (Rattus norvegicus [2]): 26.9 nM
